Screens: PubChem BioAssay, several laboratories
DNA FID counter: counter-screen for HCV NS3 helicase inhibitors: DNA intercalator displacement. 290,000 compounds, 0.17% hits. inhibition, % at 7.9 µM. DNA fluorescent intercalator displacement, fluorescence. AID 1845; in the data active = inhibition above about 37%;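 also: 0% = vehicle and 100% = reference compound; higher means more ethidium bromide displaced from hairpin DNA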
HCV NS3 hel inh: inhibitors of Hepatitis C virus NS3 helicase | AID 1800 | NS3 helicase DNA unwinding, Cy5 molecular beacon fluorescence | inhibition, % at 10.9 µM | 290,000 compounds, 0.56% hits;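 active = inhibition above the mean of all tested compounds plus 3 SD, set per campaign, cut at about 35% in these data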;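 also: 0% = DMSO wells and 100% = thioflavine S control wells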
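Assay system: hepatitis C virus NS3 helicase domain fragment enzyme. Also added: annealed dual-labelled DNA beacon duplex, ATP-started. Timing: 1 h reaction at 25 °C, ATP-initiated. Technique: Cy5 fluorescence at 0 and 60 min, beacon hairpin quenching. Evaluation: % inhibition of unwinding. Replication: one well per compound.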
PP1 counter: counter-screen for PP5 inhibitors: inhibitors of human PP1-alpha; 320,000 compounds, 0.9% hits; inhibition, % at 6.7 µM; AID 2235; P62136; purified PP1alpha, OMFP fluorescence;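 active = inhibition above the mean inhibition of all tested compounds plus 3 SD, computed separately for each screening campaign, cut at about 15% in these data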
Target sequence (P62136 whole entry, looked up): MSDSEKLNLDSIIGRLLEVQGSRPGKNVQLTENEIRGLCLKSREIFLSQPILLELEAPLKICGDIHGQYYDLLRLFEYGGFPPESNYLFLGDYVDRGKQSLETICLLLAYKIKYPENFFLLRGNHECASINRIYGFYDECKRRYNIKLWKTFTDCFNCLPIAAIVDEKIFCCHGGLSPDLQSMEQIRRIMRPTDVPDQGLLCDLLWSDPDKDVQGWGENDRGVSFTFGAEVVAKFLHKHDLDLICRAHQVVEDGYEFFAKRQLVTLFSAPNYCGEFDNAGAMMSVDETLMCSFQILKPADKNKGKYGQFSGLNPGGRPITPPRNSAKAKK
PP5 primary: PP5 (human) phosphatase inhibition; P53041; purified PP5c, OMFP substrate fluorescence; inhibition, % at 6.7 µM; 320,000 compounds, 0.18% hits;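 active = inhibition above the campaign's mean inhibition across all tested compounds plus 3 SD, cut at about 9.5% in these data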;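 also: 0% = DMSO only and 100% = 100 µM cantharidin control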
HIF activator: HIF pathway transcriptional activation; AID 1910; activation, % at 7.5 µM (by protocol); 300,000 compounds, 0.32% hits; U2OS HRE-luciferase reporter, luminescence; normalized: DMSO 0%, desferrioxamine 100%;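 active = mean activation of at least 10% of the iron chelator positive control signal, with at least half of replicates also reaching 10%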
Starred values were filed as active, the others as inactive; / = not tested or not shown. This is a sample that favours compounds with a hit; in the whole collection about 1.9% have one here.

SMILES	DNA FID counter	HCV NS3 hel inh	PP1 counter	PP5 primary	HIF activator
O=C1C(=O)N(C/C=C/c2ccccc2)c2ccccc21	-3	8	17*	0	-6
CSCCC(NC(=O)CCNC(=O)c1ccccc1Cl)c1nc2ccccc2[nH]1 (stereo not given)	/	/	1	2	/
O=C(Nc1nnc(C2=COCCO2)o1)c1cccc([N+](=O)[O-])c1	-5	8	-5	0	0
CCC(=O)N1CCc2nc(-c3ccccc3)sc2C1	-12	0	-1	-2	4
COc1ccc(N2CCN(C(=O)CSc3ccc([N+](=O)[O-])cc3)CC2)cc1	1	-5	-1	-1	0
Cc1ccc(-n2c(-c3ccc(Br)cc3)c[n+]3c2CCc2ccc4cccnc4c2-3)cc1	14	-89	25*	2	-1
OC(CNCCC1C=Nc2ccccc21)Cn1c2ccc(Cl)cc2c2cc(Cl)ccc21 (stereo not given)	12	-64	17*	4	-1
Cc1ccc(C(=O)NCCc2nnc3ccc(NCc4ccc5c(c4)OCO5)nn23)cc1	-45	12	-4	1	0
CCC(C)NC(=O)c1ccc(C)c(NC(=O)C2=C(C)OCCS2)c1 (stereo not given)	-6	-2	1	-1	-19
COc1cccc(OC)c1-c1nn2c(-c3cc(-c4ccccc4)n[nH]3)nnc2s1	3	-2	59*	5	2
Cc1ccc(O)c(C(=O)c2cc(C(=O)NCCc3ccccc3)c(=O)n(CCc3ccccc3)c2)c1	-21	0	17*	4	0
Cc1noc(C)c1COC(=O)c1ccc(S(=O)(=O)N2CCCCC2)cc1	-11	2	-3	-1	0
O=C(N/N=C/c1ccccc1O)c1ccc2c(c1)OCO2	-10	15	3	2	9.7*
O=C(CSc1cn(Cc2ccccc2)c2ccccc12)Nc1nccs1	-10	-10	16*	5	4
CC1CCC(NCCNC(=O)c2ccco2)CC1 (stereo not given)	-1	1	1	-1	-2
COc1cccc(C(=O)NCC(=O)N/N=C/c2cccc(OC(=O)c3ccc([N+](=O)[O-])cc3)c2)c1	8	-5	2	-2	0
C[C@@H]1CC=C[C@H]2[C@H]1C(=O)N(Cc1ccccc1)[C@H]2c1ccc(F)c(-c2ccc(N(C)C)cc2)c1	/	/	16*	3	0
CCOC(=O)C1(C)NC(c2ccc(OC)cc2OC)C2C(=O)N(CC)C(=O)C21 (stereo not given)	-2	9	2	0	528*
Cc1cccc(NC(=S)N(CCCN(C)C)Cc2cc3cc4c(cc3[nH]c2=O)OCO4)c1	38*	-2	2	-1	0
Cc1ccccc1C(=O)c1cccn1CC(=O)NCCCN1CCCCC1	5	-2	-2	0	-1
Oc1cccc(C(Nc2nccs2)c2ccc3cccnc3c2O)c1 (stereo not given)	-9	10	7	1	35*
Cc1cccc(NC(=O)COC(=O)CCc2c[nH]c3ccccc23)c1C	/	/	-1	1	/
CCCOc1c(Br)cc(C(=O)OCC(=O)NC(=O)c2cccn2C)cc1OC	/	/	-3	1	/
Cc1ccc(OCC(=O)Nc2cc(NC(=O)COc3ccc(C)c(C)c3)cc(C(=O)O)c2)cc1C	-20	22	16*	5	-1
CCN(Cc1cnn(C)c1)Cc1nc(C(c2ccccc2)c2ccccc2)no1	-32	-6	-4	-1	0
SMILES	DNA FID counter	HCV NS3 hel inh	PP1 counter	PP5 primary	HIF activator
Cc1ccc(-c2csc3ncnc(SCC(=O)NCC4CCCO4)c23)cc1 (stereo not given)	/	/	1	2	/
Cc1ccc(CNC(=O)Cn2cnc(S(=O)(=O)N3CCC(C)CC3)c2)o1	-6	4	-3	3	0
Cc1ccc(-n2c(C)cc(C3=NNC(=NC4CC4)SC3)c2C)cc1C	-5	-14	16*	4	1
O=C1Nc2ccccc2/C1=C/c1cccnc1	10	-1	-4	0	0
CCN1C(=O)C2(C(C#N)=C(N)Oc3c2c(C)nn3-c2ccccc2)c2ccccc21 (stereo not given)	-20	15	3	5	0
O=C1CCCC(O)=C1C=Nc1cccc(C(F)(F)F)c1	-3	-8	1	1	714*
COC(=O)/C=C/c1cc(F)ccc1S(=O)(=O)NC(C)(C)C	/	/	-6	-5	0
CCN(CC)c1ccc(-c2nn3c(-c4ccccc4OC)nnc3s2)cc1	-13	-37	16*	8	1
CCN(C(=O)COC(=O)C1CCN(S(=O)(=O)c2ccc(C)c(C)c2)CC1)C1CCCCC1	/	/	3	4	/
NC(=O)C1CCN(C(=O)CCC(=O)c2ccc(Br)cc2)CC1	-3	-1	3	-2	1
COc1ccc(NC(=O)CSc2nnc(Cn3cnc4ccccc43)o2)cc1	-6	0	-5	0	-1
CCc1ccc2[nH]c3nc(N/N=C/c4ccc(O)cc4O)nnc3c2c1	0	-49	17*	1	1
Cc1ccc(N=C2C(=O)Nc3ccccc32)cc1	-4	-5	-2	-1	0
COc1ccc(NC2CCCN(C(=O)CN3C(=O)c4ccccc4C3=O)C2)cc1OC (stereo not given)	-17	9	-4	-1	-1
Cc1ccc(S(=O)(=O)N2CCC(c3nc4c(nnn4Cc4ccccc4)c(=O)[nH]3)CC2)cc1	-41	-4	16*	-3	0
Cc1ccc(-c2csc(C3C(N)=NC(S)=C(C#N)C34CCCCC4)n2)cc1 (stereo not given)	-17	18	17*	4	1
NNC(=O)c1cc2c(N3CCC(Cc4ccccc4)CC3)ncnc2s1	-21	10	16*	0	-2
CN(C)S(=O)(=O)c1cccc(NC(=O)c2ccc3nccnc3c2)c1	-4	-12	-2	-1	0
